The source made the active and inactive calls.
What was measured:
[1] = target: ALK tyrosine kinase receptor (Homo sapiens) (UniProt Q9UM73); experiment: Inhibition of recombinant human ALK (1058 to end residues) at 10 uM using KKKSPGEYVNIEF as substrate measured after 40 mins in presence of [gamma33P]ATP by scintillation counting method
[2] = tested on: Tyrosine-protein kinase ABL1 (Homo sapiens), P00519 [M351T]; experiment: Inhibition of recombinant human ABL M351T mutant (27 to end residues) at 10 uM using EAIYAAPFAKKK as substrate measured after 40 mins in presence of [gamma33P]ATP by scintillation counting method
[3] = species on record: Mus musculus; experiment: Inhibition of full-length recombinant mouse BLK V421E mutant at 10 uM using poly(Glu, Tyr) 4:1 as substrate measured after 40 mins in presence of [gamma33P]ATP by scintillation counting method
Summary of the method: (§1)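 Kinase panel of 422 kinases screened by Eurofins KinaseProfiler at a single test-compound concentration of 10 µM.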

[4] = target: Cytoplasmic tyrosine-protein kinase BMX (Homo sapiens) (UniProt P51813); experiment: Inhibition of full-length recombinant human BMX at 10 uM using poly(Glu, Tyr) 4:1 as substrate measured after 40 mins in presence of [gamma33P]ATP by scintillation counting method; summary of the method: as §1
[5] = species on record: Homo sapiens; experiment: Inhibition of recombinant human BrSK2 S251I mutant (2 to end residues) at 10 uM using KKLNRTLSFAEPG as substrate measured after 40 mins in presence of [gamma33P]ATP by scintillation counting method
[6] = target: Cyclin-dependent kinase-like 3 (Homo sapiens) (UniProt Q8IVW4); experiment: Inhibition of recombinant human full-length CDKL3 (1 to 303 residues) at 10 uM using RRRFRPASPLRGP as substrate measured after 120 mins in presence of [gamma33P]ATP by scintillation counting method
[7] = species on record: Homo sapiens; experiment: Inhibition of recombinant human EphB2 A848S/ K918E mutant (560 to end residues) at 10 uM using KTFCGTPEYLAPEVRREPRILSEEEQEMFRDFDYIADWC as substrate measured after 40 mins in presence of [gamma33P]ATP by scintillation counting method
[8] = target: Focal adhesion kinase 1 (Homo sapiens) (UniProt Q05397); experiment: Inhibition of recombinant human FAK (411 to 686 residues) at 10 uM using EEEEYEEEEEEYYIIEEEEEEYEEEEEEYYEEEEEEKKKK as substrate measured after 40 mins in presence of [gamma33P]ATP by scintillation counting method
[9] = target: Fibroblast growth factor receptor 2 (Homo sapiens) (UniProt P21802); experiment: Inhibition of recombinant human FGFR2 (456 to 770 residues) at 10 uM using poly(Glu, Tyr) 4:1 as substrate measured after 40 mins in presence of [gamma33P]ATP by scintillation counting method
[10] = target: Tyrosine-protein kinase Fyn (Homo sapiens) (UniProt P06241); experiment: Inhibition of recombinant full-length human FYN at 10 uM using Cdc2 peptide as substrate measured after 40 mins in presence of [gamma33P]ATP by scintillation counting method
[11] = target: Interleukin-1 receptor-associated kinase 1 (Homo sapiens) (UniProt P51617); experiment: Inhibition of recombinant human IRAK1 (194 to end residues) at 10 uM using myelin basic protein as substrate measured after 40 mins in presence of [gamma33P]ATP by scintillation counting method
[12] = target: Tyrosine-protein kinase ITK/TSK (Homo sapiens) (UniProt Q08881); experiment: Inhibition of recombinant human ITK (352 to 617 residues) at 10 uM using myelin basic protein as substrate measured after 40 mins in presence of [gamma33P]ATP by scintillation counting method
[13] = target: Serine/threonine-protein kinase STK11 (Homo sapiens) (UniProt Q15831); experiment: Inhibition of recombinant full-length human LKB1 at 10 uM using LSNLYHQGKFLQTFCGSPLYRRR as substrate measured after 40 mins in presence of [gamma33P]ATP by scintillation counting method
[14] = target: MAP/microtubule affinity-regulating kinase 3 (Homo sapiens) (UniProt P27448); experiment: Inhibition of recombinant full-length human MARK3 at 10 uM using KKKVSRSGLYRSPSMPENLNRPR as substrate measured after 40 mins in presence of [gamma33P]ATP by scintillation counting method
[15] = target: MAP/microtubule affinity-regulating kinase 4 (Homo sapiens) (UniProt Q96L34); experiment: Inhibition of recombinant full-length human MARK4 at 10 uM using KKKVSRSGLYRSPSMPENLNRPR as substrate measured after 40 mins in presence of [gamma33P]ATP by scintillation counting method
[16] = tested on: Hepatocyte growth factor receptor (Homo sapiens), P08581 [D1228N]; experiment: Inhibition of recombinant human MET A1209G/V1290L/D1246N mutant (974 to end residues) at 10 uM using KKKGQEEEYVFIE as substrate measured after 40 mins in presence of [gamma33P]ATP by scintillation counting method
[17] = target: Serine/threonine-protein kinase PAK 1 (Homo sapiens) (UniProt Q13153); experiment: Inhibition of recombinant human PAK1 (150 to end residues) at 10 uM using RRRLSFAEPG as substrate measured after 40 mins in presence of [gamma33P]ATP by scintillation counting method
[18] = target: Serine/threonine-protein kinase MARK2 (Homo sapiens) (UniProt Q7KZI7); experiment: Inhibition of recombinant full-length human PAR1Balpha at 10 uM using KKKVSRSGLYRSPSMPENLNRPR as substrate measured after 40 mins in presence of [gamma33P]ATP by scintillation counting method
[19] = species on record: Homo sapiens; experiment: Inhibition of recombinant human PRAK R291E mutant at 10 uM using KKLRRTLSVA as substrate measured after 40 mins in presence of [gamma33P]ATP by scintillation counting method
[20] = species on record: Homo sapiens; experiment: Inhibition of human Ros V2262A mutant (1883 to end residues) using KKKSPGEYVNIEFG as substrate measured after 40 mins in presence of [gamma33P]ATP by scintillation counting method; summary of the method: as §1
[21] = target: Serine/threonine-protein kinase 32C (Homo sapiens) (UniProt Q86UX6); experiment: Inhibition of recombinant full-length human STK32C at 10 uM using casein as substrate measured after 120 mins in presence of [gamma33P]ATP by scintillation counting method
[22] = target: Testis-specific serine/threonine-protein kinase 3 (Homo sapiens) (UniProt Q96PN8); experiment: Inhibition of recombinant full-length human TSSK3 at 10 uM using AMARAASAAALARRR as substrate measured after 40 mins in presence of [gamma33P]ATP by scintillation counting method
[23] = target: Mitogen-activated protein kinase kinase kinase 20 (Homo sapiens) (UniProt Q9NYL2); experiment: Inhibition of recombinant full-length human ZAK at 10 uM using MBP as substrate measured after 40 mins in presence of [gamma33P]ATP by scintillation counting method

Measured: inhibition

Sequence of Serine/threonine-protein kinase MARK2 (Homo sapiens) (Q7KZI7 whole entry): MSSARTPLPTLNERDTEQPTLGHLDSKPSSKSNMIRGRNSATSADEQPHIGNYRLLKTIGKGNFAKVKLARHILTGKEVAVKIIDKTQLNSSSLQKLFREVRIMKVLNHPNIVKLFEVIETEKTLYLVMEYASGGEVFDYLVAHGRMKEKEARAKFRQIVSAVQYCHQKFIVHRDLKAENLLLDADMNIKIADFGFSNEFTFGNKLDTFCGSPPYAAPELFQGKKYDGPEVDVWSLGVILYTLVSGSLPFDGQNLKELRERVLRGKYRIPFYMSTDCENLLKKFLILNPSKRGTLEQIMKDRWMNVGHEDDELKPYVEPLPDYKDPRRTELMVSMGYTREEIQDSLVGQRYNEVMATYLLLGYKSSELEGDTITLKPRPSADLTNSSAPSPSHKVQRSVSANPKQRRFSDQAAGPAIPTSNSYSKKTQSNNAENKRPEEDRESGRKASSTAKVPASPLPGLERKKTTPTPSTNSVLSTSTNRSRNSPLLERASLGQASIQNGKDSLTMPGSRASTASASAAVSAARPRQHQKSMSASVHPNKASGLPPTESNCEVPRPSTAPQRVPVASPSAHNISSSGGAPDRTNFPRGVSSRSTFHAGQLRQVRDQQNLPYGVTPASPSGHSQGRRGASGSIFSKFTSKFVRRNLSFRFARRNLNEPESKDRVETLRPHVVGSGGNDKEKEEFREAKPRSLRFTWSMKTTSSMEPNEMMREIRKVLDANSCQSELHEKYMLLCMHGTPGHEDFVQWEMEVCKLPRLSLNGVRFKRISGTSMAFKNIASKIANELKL
Sequence of Testis-specific serine/threonine-protein kinase 3 (Homo sapiens) (Q96PN8 whole entry): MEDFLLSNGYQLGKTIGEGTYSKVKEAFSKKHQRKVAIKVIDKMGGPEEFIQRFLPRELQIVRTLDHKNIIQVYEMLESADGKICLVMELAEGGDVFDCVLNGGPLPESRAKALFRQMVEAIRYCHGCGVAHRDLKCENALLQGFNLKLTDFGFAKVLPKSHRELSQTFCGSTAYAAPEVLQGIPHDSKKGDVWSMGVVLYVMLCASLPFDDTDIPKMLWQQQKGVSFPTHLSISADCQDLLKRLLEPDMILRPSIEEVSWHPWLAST
Sequence of MAP/microtubule affinity-regulating kinase 3 (Homo sapiens) (P27448 whole entry, looked up): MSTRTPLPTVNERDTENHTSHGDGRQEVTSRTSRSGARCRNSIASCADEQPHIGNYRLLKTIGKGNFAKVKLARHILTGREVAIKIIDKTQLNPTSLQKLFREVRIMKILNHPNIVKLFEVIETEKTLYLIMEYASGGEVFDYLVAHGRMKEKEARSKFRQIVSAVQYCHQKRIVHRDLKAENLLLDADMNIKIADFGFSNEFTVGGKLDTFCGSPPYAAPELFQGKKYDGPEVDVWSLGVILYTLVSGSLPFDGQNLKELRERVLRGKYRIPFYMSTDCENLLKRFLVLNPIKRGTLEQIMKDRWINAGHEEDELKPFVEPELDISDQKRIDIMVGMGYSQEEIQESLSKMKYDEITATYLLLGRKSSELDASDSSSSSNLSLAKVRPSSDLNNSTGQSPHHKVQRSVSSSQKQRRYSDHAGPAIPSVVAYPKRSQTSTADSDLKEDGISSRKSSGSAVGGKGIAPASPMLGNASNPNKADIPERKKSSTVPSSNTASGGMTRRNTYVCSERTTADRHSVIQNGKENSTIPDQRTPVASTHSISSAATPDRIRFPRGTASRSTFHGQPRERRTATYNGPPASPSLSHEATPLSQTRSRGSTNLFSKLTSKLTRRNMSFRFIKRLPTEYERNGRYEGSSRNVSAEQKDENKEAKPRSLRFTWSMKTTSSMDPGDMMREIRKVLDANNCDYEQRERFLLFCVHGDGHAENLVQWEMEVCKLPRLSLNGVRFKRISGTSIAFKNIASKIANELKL
Sequence of Fibroblast growth factor receptor 2 (Homo sapiens) (P21802 22-821 limits assumed): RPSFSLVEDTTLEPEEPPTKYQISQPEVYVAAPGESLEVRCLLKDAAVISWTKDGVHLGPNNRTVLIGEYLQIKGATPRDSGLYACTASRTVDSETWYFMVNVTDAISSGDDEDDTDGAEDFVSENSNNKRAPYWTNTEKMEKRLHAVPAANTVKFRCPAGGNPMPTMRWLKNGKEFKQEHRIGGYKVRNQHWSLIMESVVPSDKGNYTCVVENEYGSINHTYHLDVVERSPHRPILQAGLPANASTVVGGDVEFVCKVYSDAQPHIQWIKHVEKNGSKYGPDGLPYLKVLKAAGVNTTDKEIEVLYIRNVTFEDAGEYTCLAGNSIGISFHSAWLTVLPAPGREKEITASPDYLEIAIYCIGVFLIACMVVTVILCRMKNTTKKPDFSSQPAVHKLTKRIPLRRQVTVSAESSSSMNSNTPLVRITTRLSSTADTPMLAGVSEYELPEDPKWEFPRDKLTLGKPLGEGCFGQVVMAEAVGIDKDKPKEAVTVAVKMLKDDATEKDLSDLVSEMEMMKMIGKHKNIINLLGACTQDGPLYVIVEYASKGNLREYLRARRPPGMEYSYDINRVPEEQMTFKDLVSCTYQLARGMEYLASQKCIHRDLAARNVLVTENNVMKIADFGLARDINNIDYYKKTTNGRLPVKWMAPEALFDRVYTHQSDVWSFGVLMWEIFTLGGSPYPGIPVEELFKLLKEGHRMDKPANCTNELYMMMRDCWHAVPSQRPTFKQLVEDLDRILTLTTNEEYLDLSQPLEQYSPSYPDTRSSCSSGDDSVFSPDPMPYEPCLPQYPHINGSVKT
Sequence of Cytoplasmic tyrosine-protein kinase BMX (Homo sapiens) (P51813 whole entry): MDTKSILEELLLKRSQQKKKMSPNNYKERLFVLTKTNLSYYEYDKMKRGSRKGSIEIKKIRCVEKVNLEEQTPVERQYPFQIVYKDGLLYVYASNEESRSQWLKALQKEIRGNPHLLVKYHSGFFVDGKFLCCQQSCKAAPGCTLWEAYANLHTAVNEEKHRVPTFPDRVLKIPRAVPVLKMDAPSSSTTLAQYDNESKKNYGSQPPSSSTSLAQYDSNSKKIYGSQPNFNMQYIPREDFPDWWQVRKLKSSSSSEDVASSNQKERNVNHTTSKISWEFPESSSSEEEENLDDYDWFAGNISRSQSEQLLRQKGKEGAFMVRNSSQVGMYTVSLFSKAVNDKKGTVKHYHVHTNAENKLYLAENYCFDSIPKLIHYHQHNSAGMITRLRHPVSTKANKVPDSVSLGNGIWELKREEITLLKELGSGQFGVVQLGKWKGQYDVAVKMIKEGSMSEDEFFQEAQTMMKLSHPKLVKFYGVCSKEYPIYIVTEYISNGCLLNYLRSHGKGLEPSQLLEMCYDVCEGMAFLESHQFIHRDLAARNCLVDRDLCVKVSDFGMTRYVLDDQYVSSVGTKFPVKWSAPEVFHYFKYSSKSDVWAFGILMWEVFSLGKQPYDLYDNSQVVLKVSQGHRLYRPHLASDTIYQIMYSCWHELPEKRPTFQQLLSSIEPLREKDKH
Sequence of MAP/microtubule affinity-regulating kinase 4 (Homo sapiens) (Q96L34 whole entry): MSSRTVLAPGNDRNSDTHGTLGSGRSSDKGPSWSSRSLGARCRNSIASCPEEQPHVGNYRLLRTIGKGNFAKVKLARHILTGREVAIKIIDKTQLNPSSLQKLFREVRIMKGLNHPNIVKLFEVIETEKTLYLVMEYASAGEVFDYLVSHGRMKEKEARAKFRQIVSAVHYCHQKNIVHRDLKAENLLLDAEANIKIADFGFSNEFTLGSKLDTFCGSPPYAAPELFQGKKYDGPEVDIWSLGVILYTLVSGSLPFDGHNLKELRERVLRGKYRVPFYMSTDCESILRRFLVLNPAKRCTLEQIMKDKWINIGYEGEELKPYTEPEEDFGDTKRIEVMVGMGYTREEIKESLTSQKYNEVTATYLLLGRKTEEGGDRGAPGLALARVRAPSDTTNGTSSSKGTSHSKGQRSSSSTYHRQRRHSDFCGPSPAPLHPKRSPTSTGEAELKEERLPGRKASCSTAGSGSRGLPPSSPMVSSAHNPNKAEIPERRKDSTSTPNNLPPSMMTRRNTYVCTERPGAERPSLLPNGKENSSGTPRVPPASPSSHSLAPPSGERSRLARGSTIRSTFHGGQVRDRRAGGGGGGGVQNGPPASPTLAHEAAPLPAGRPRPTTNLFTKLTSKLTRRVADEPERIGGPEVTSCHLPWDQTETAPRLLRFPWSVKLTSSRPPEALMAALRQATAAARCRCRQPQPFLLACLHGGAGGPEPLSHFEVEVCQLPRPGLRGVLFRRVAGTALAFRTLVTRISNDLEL
Sequence of Serine/threonine-protein kinase STK11 (Homo sapiens) (Q15831 whole entry): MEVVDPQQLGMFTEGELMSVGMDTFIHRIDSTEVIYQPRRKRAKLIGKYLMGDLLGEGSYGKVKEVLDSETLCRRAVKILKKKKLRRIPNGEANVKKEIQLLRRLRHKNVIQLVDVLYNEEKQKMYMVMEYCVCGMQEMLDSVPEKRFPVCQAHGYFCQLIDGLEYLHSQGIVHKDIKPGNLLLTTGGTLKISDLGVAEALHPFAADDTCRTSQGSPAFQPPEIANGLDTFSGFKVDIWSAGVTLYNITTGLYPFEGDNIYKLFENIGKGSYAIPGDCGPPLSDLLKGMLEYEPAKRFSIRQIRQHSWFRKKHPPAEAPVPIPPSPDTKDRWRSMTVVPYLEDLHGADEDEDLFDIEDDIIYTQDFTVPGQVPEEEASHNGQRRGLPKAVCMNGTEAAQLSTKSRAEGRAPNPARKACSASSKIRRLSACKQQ
Sequence of Serine/threonine-protein kinase PAK 1 (Homo sapiens) (Q13153 whole entry): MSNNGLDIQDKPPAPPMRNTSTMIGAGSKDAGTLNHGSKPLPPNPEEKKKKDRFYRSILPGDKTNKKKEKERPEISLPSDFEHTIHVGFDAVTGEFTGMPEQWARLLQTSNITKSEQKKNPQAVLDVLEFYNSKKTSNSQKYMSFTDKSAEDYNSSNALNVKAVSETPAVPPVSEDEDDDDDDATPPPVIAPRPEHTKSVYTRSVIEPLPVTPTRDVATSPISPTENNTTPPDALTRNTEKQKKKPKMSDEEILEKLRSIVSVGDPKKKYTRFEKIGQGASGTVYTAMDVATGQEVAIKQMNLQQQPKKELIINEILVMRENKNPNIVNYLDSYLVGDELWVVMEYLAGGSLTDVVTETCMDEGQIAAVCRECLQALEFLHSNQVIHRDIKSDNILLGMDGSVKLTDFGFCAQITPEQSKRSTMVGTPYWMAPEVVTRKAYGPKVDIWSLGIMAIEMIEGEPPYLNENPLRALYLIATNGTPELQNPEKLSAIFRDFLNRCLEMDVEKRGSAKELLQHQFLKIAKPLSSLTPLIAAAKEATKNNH

CN1C[C@H](Nc2nc3cc[nH]c3c(=O)n2C)C[C@H](c2ccc3c(c2)OCCO3)C1
inactive: all assays above

— ChEMBL document CHEMBL4350961, “Discovery of Pyrrolo[3,2- d]pyrimidin-4-one Derivatives as a New Class of Potent and Cell-Active Inhibitors of P300/CBP-Associated Factor Bromodomain” (J Med Chem, 2019)
